Measurements reported in ChEMBL document CHEMBL3098105, “7,7'-Diazaindirubin--a small molecule inhibitor of casein kinase 2 in vitro and in cells” (Bioorg Med Chem, 2014).

Tests used:
[1] = target: Mitogen-activated protein kinase kinase kinase 5 (Homo sapiens) (UniProt Q99683); experiment: Inhibition of human ASK1 assessed as residual activity at 1 uM relative to control
[2] = target: Protein kinase C beta type (Homo sapiens) (UniProt P05771); experiment: Inhibition of human PKCbeta2 assessed as residual activity at 1 uM relative to control
MCF7 = experiment: Cell cycle arrest in human MCF7 cells assessed as accumulation at G2/M phase at 0.25 uM after 24 hrs using propidium iodide staining by FACS analysis (reference value: 22.13%); type: functional
[3] = target: Receptor-type tyrosine-protein kinase FLT3 (Homo sapiens) (UniProt P36888); experiment: Inhibition of FLT3 (unknown origin) assessed as residual activity at 1 uM relative to control
[4] = target: Ephrin type-A receptor 5 (Homo sapiens) (UniProt P54756); experiment: Inhibition of human EphA5 assessed as residual activity at 1 uM relative to control
[5] = target: Receptor tyrosine-protein kinase erbB-2 (Homo sapiens) (UniProt P04626); experiment: Inhibition of ERBB2 (unknown origin) assessed as residual activity at 10 uM relative to control
[6] = target: Serine/threonine-protein kinase Nek11 (Homo sapiens) (UniProt Q8NG66); experiment: Inhibition of human NEK11 assessed as residual activity at 1 uM relative to control
[7] = target: Tyrosine-protein kinase SYK (Homo sapiens) (UniProt P43405); experiment: Inhibition of human Syk assessed as residual activity at 1 uM relative to control
[8] = target: Tyrosine-protein kinase Yes (Homo sapiens) (UniProt P07947); experiment: Inhibition of human Yes assessed as residual activity at 1 uM relative to control
[9] = target: Serine/threonine-protein kinase NLK (Homo sapiens) (UniProt Q9UBE8); experiment: Inhibition of human NLK assessed as residual activity at 1 uM relative to control
[10] = target: cGMP-dependent protein kinase 1 (Homo sapiens) (UniProt Q13976); experiment: Inhibition of human PKG1beta assessed as residual activity at 1 uM relative to control
[11] = target: LIM domain kinase 1 (Homo sapiens) (UniProt P53667); experiment: Inhibition of human LIMK1 assessed as residual activity at 1 uM relative to control
OVCAR-8 = experiment: Antiproliferative activity against human OVCAR8 cells after 3 days by sulforhodamine B assay; type: functional; settings: OVCAR-8, 72 h
In short: (§1)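 Tested in the NCI 60 cell line panel. GI50 is the concentration giving 50% inhibition of cell growth, and values are the mean of two series of tests.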

[12] = target: Serine/threonine-protein kinase DCLK2 (Homo sapiens) (UniProt Q8N568); experiment: Inhibition of human DCAMKL2 assessed as residual activity at 1 uM relative to control
[13] = target: Cyclin-dependent kinase 1/cyclin B1 (Homo sapiens) (UniProt P06493+P14635); experiment: Inhibition of CDK1/CycB1 (unknown origin) assessed as residual activity at 1 uM relative to control; type: protein-complex assay
[14] = target: Serine/threonine-protein kinase Nek3 (Homo sapiens) (UniProt P51956); experiment: Inhibition of human NEK3 assessed as residual activity at 1 uM relative to control
[15] = target: Serine/threonine-protein kinase TBK1 (Homo sapiens) (UniProt Q9UHD2); experiment: Inhibition of human TBK1 assessed as residual activity at 1 uM relative to control
[16] = Antiproliferative activity against human NCI-ADR-RES cells after 3 days by sulforhodamine B assay; type: functional; settings: 72 h; in short: as §1
[17] = target: T1, Muscle, skeletal receptor tyrosine-protein kinase (Homo sapiens) (UniProt O15146); experiment: Inhibition of MUSK (unknown origin) assessed as residual activity at 10 uM relative to control
T1 sequence (whole entry): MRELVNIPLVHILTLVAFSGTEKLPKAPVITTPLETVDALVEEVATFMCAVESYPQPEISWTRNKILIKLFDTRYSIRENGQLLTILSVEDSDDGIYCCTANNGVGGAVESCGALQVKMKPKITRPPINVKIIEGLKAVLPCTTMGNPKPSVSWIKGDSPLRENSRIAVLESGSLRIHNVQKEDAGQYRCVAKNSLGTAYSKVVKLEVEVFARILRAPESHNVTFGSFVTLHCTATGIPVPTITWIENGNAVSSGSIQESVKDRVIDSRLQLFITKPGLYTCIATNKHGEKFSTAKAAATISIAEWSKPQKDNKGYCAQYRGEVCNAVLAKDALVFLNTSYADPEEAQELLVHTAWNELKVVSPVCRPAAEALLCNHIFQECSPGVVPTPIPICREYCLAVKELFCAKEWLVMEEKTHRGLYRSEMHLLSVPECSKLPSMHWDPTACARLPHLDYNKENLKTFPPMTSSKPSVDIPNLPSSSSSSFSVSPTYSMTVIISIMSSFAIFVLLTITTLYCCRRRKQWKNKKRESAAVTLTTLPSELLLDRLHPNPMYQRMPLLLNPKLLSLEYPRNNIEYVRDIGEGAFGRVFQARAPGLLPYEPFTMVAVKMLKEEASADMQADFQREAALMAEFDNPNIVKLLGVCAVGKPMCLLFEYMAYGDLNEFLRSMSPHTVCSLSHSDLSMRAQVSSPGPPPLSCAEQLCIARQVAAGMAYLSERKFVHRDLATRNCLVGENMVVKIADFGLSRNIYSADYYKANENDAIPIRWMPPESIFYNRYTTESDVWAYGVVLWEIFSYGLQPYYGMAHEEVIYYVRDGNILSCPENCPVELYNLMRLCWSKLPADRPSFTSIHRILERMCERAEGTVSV

[18] = target: Serine/threonine-protein kinase TAO3 (Homo sapiens) (UniProt Q9H2K8); experiment: Inhibition of human TAO3 assessed as residual activity at 1 uM relative to control
RPMI-8226 = experiment: Antiproliferative activity against human RPMI8226 cells after 3 days by sulforhodamine B assay; type: functional; settings: RPMI-8226, 72 h; in short: as §1
[19] = target: Serine/threonine-protein kinase Sgk3 (Homo sapiens) (UniProt Q96BR1); experiment: Inhibition of human SGK3 assessed as residual activity at 1 uM relative to control
[20] = target: RAF proto-oncogene serine/threonine-protein kinase (Homo sapiens) (UniProt P04049); experiment: Inhibition of RAF1 (unknown origin) assessed as residual activity at 10 uM relative to control
[21] = target: Ephrin type-A receptor 3 (Homo sapiens) (UniProt P29320); experiment: Inhibition of human EphA3 assessed as residual activity at 1 uM relative to control
SN12C = experiment: Antiproliferative activity against human SN12C cells after 3 days by sulforhodamine B assay; type: functional; settings: 72 h
[22] = target: Mitogen-activated protein kinase 1 (Homo sapiens) (UniProt P28482); experiment: Inhibition of human MAPK1 assessed as residual activity at 1 uM relative to control
[23] = target: Protein kinase C beta type (Homo sapiens) (UniProt P05771); experiment: Inhibition of human PKCbeta1 assessed as residual activity at 1 uM relative to control
[24] = target: G protein-coupled receptor kinase 5 (Homo sapiens) (UniProt P34947); experiment: Inhibition of human GRK5 assessed as residual activity at 1 uM relative to control

Chain of Protein kinase C beta type (Homo sapiens) (P05771 2-671 limits assumed): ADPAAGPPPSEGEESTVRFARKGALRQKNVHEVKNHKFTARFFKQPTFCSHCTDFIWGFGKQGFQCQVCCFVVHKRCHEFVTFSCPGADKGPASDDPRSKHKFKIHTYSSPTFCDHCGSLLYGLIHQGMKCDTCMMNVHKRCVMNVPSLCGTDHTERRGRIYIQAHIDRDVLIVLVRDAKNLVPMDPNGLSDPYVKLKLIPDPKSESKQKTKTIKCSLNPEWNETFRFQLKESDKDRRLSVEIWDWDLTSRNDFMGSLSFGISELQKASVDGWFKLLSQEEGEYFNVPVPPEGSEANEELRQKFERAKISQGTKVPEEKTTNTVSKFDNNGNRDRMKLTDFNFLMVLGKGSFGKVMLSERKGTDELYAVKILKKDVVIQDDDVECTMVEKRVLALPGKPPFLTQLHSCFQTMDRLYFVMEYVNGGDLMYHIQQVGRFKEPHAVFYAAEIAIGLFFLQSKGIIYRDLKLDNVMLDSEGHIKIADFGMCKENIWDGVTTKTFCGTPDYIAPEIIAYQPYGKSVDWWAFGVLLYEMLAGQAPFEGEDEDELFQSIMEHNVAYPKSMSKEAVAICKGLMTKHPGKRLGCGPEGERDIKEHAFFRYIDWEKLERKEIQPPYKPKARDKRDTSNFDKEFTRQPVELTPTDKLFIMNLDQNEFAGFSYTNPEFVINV
Chain of Tyrosine-protein kinase Yes (Homo sapiens) (P07947 2-543 limits assumed): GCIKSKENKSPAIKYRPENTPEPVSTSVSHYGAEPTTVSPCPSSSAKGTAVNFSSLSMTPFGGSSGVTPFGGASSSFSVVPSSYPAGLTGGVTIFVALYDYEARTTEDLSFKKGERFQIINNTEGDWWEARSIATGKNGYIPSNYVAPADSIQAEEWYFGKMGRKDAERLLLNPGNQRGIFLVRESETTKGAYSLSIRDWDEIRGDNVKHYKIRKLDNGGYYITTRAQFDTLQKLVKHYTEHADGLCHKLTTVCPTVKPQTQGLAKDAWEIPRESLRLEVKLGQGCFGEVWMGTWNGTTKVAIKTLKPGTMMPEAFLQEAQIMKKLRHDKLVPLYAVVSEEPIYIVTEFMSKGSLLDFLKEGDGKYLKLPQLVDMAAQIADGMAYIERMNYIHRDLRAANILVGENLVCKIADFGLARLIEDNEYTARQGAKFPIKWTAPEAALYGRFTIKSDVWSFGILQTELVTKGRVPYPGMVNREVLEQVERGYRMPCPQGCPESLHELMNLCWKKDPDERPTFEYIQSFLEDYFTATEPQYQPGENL
Chain of Serine/threonine-protein kinase TAO3 (Homo sapiens) (Q9H2K8 whole entry): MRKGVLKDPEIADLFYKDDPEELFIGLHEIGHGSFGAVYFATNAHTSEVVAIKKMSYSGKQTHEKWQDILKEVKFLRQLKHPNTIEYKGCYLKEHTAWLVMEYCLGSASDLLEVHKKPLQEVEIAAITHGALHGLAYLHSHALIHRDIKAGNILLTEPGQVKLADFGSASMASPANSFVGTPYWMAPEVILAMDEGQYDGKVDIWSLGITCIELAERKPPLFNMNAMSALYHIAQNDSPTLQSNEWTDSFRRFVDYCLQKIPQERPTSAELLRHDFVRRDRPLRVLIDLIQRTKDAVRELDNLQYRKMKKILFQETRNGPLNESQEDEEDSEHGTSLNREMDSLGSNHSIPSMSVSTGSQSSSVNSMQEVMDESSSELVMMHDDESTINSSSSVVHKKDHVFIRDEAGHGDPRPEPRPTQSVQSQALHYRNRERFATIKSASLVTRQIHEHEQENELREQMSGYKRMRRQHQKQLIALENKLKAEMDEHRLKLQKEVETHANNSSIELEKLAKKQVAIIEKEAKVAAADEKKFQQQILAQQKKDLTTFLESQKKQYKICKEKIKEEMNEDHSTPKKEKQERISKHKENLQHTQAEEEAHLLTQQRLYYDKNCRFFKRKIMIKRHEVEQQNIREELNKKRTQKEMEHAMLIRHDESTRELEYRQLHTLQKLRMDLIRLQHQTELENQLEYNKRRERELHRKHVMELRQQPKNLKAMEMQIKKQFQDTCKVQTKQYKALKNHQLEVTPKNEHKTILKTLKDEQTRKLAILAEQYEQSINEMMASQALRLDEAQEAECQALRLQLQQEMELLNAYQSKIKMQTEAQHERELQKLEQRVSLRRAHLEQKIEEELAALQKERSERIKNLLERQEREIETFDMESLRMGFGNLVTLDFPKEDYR
Chain of Serine/threonine-protein kinase TBK1 (Homo sapiens) (Q9UHD2 whole entry): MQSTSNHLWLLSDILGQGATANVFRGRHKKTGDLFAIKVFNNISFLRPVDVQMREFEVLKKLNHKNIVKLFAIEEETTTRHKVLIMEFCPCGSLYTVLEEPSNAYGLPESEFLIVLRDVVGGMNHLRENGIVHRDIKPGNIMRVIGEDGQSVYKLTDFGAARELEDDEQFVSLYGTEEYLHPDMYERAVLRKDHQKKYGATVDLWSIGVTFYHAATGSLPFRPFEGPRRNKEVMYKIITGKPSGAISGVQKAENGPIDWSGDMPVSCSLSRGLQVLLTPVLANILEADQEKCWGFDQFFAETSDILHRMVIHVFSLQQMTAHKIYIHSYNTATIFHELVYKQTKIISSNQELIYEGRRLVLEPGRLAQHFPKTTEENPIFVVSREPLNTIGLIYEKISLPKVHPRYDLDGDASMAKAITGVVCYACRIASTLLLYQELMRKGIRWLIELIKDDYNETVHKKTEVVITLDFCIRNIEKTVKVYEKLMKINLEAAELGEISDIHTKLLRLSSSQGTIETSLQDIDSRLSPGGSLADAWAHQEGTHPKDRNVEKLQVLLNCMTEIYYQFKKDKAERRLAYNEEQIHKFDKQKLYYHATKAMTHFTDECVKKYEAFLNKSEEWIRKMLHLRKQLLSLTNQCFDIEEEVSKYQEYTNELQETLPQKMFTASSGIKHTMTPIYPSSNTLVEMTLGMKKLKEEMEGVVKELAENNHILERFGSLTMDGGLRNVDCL
Chain of Serine/threonine-protein kinase NLK (Homo sapiens) (Q9UBE8 whole entry): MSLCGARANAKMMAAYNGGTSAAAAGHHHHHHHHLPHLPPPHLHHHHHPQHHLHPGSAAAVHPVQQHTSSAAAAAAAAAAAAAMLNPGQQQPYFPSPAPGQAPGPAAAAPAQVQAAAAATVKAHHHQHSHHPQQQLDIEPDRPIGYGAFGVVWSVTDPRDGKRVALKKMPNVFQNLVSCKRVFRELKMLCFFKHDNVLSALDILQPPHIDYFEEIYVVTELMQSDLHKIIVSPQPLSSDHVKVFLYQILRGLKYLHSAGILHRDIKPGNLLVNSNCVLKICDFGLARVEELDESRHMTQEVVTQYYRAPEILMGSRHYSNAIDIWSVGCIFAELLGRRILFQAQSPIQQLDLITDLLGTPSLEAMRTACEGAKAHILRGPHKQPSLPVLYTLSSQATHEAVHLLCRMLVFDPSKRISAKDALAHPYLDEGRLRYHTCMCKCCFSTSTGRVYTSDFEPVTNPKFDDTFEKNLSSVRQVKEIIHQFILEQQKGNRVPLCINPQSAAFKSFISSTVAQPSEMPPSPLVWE
Chain of Serine/threonine-protein kinase DCLK2 (Homo sapiens) (Q8N568 whole entry): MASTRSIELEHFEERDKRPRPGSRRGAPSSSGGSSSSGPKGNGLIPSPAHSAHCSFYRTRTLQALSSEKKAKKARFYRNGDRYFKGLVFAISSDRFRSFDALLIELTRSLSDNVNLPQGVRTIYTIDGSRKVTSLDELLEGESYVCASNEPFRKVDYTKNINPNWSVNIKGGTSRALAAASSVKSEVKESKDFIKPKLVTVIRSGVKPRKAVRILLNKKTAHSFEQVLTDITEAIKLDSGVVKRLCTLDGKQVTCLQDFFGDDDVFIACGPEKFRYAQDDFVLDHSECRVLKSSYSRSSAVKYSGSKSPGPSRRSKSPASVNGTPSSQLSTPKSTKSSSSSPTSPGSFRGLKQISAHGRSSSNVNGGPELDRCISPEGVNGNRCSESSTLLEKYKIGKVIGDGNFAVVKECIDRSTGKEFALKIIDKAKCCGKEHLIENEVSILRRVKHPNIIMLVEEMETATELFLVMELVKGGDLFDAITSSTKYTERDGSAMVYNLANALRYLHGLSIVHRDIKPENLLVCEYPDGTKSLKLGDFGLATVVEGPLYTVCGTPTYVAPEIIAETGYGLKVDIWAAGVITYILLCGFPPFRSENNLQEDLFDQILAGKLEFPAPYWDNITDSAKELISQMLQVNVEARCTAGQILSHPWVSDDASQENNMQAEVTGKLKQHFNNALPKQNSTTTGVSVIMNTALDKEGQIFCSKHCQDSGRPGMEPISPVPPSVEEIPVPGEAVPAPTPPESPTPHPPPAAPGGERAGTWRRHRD
Chain of LIM domain kinase 1 (Homo sapiens) (P53667 whole entry, looked up, the tested form may be a part): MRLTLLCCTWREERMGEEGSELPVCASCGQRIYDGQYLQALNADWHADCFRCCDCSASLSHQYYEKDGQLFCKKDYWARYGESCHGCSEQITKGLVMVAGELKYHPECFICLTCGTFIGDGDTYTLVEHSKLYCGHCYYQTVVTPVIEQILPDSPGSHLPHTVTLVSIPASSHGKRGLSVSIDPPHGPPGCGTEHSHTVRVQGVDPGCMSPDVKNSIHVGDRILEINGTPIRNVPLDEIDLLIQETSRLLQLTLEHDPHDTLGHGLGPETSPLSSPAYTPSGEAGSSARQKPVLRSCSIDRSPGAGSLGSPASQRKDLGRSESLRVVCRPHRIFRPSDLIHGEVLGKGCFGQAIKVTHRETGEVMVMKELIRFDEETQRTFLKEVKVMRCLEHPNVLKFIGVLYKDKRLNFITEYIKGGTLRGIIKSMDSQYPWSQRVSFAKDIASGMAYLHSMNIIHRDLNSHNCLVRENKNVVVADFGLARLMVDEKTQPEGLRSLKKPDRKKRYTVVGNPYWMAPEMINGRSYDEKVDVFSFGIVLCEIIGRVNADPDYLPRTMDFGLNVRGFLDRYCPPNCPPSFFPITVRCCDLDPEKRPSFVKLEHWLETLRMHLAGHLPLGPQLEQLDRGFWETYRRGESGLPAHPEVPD

Compound: O=C1Nc2ncccc2/C1=C1/Nc2ncccc2C1=O
- Activity [1]: 136%
- Activity [2]: 101%
- Activity (MCF7): 21.66%
- Activity [3]: 79%
- Activity [4]: 125%
- Activity [5]: 102%
- Activity [6]: 73%
- Activity [7]: 91%
- Activity [8]: 120%
- Activity [9]: 123%
- Activity [10]: 90%
- Activity [11]: 80%
- GI50 (OVCAR-8): 1370 nM
- Activity [12]: 100%
- Activity [13]: 70%
- Activity [14]: 109%
- Activity [15]: 120%
- GI50 [16]: 1390 nM
- Activity [17]: 98%
- Activity [18]: 96%
- GI50 (RPMI-8226): 2120 nM
- Activity [19]: 113%
- Activity [20]: 86%
- Activity [21]: 83%
- GI50 (SN12C): 1410 nM
- Activity [22]: 96%
- Activity [23]: 105%
- Activity [24]: 99%
